Sampled rows, rich in hits. Any-hit rate of the full collection: about 2.1%.
APJ antag: antagonists of human apelin receptor APJ, primary screen, CHO-K1 cells, beta-arrestin complementation, luminescence. P35414. inhibition, % at 20 µM. 330,000 compounds, 0.32% hits. AID 2521, 2010;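 active = inhibition above about 40% at 20 µM, limit read from the data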;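 note: cells challenged with 10 nM apelin-13 agonist together with compound; plate controls were apelin-13 plus DMSO wells for no effect and DMSO wells lacking apelin-13 for full effect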
CXCR6 inh: CXCR6 receptor inhibitors, primary screen, cell-based, beta-arrestin, luminescence, CHO-K1 PathHunter, 1536-well; C-X-C chemokine receptor type 6 (Homo sapiens), O00574; inhibition, % at 20 µM; 360,000 compounds, 0.36% hits; AID 602244, 2012; in the data active = inhibition above about 34%, passing the limit was not always enough;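 note: antagonist mode with CXCL16 agonist at 10 nM final; 0% = 10 nM CXCL16 with DMSO and 100% = unstimulated wells without agonist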
CCR6 antagonist: CCR6 receptor antagonists, primary screen, cell-based, CHO-K1, luminescence, beta-arrestin, uHTS. 340,000 compounds, 0.49% hits. C-C chemokine receptor type 6 (Homo sapiens), P51684. AID 493098, 2011. inhibition, % at 20 µM. CHO-K1 CCR6 PathHunter beta-arrestin, CCL20-stimulated;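 active = compounds whose inhibition of the agonist-driven luminescence signal at 20 µM reaches about 50%, limit read from the data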;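 note: cells stimulated with CCL20 at 14 nM final; plate controls were DMSO with CCL20 for no effect and DMSO without agonist for full effect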
Target sequence (P51684 whole entry, looked up): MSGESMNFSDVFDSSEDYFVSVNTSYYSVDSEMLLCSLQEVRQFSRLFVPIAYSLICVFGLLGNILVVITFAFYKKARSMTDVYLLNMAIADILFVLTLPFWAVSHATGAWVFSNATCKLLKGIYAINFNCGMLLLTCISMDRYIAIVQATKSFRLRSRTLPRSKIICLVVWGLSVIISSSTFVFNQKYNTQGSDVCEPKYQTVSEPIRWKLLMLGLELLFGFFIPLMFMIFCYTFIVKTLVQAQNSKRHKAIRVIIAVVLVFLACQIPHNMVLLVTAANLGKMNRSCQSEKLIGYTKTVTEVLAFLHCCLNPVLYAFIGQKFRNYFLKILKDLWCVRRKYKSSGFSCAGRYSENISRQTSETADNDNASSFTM
APJ agonist: agonists of human apelin receptor APJ, primary screen, CHO-K1 cells, PathHunter beta-arrestin, luminescence. 0% DMSO wells, 100% apelin. P35414. activation, % at 20 µM. 330,000 compounds, 0.11% hits. AID 2520, 2010;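 active = activation more than six SD over the plate average, tested at 20 µM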;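 note: 0% = DMSO alone and 100% = apelin-13 at 10 nM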
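Assay system: engineered CHO-K1 APJ arrestin reporter cells; Amount: 1000 CHO-K1 reporter cells seeded per well; Dosing: one dose, 20 µM compound, 1% DMSO; Times: compound stimulation 90 min at 25 °C, detection 60 min; Measured by: luminescent beta-gal fragment complementation, chemiluminescent substrate; Read-out: APJ–arrestin association signal; Controls: DMSO vs Apelin-13 10 nM.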
EBI2 block: EBI2 receptor antagonists, beta-arrestin recruitment, primary screen, cell-based, luminescence, 7a,25-OHC stimulation, uHTS | 7a,25-OHC stimulated | G-protein coupled receptor 183 (Homo sapiens), P32249 | 360,000 compounds, 0.81% hits | AID 651636, 2012 | inhibition, % at 5 µM; in the data active = inhibition above about 38%;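 note: enzyme fragment complementation signal reports receptor beta-arrestin coupling in cells; 0% = agonist plus DMSO wells and 100% = wells without agonist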
HTR2A ag: mouse Htr2a agonists via beta-arrestin recruitment, primary screen, cell-based, luminescence | 5-hydroxytryptamine receptor 2A (Mus musculus), P35363 | 360,000 compounds, 0.66% hits | activation, % at 7.6 µM | CHO-K1 mHTR2A beta-arrestin complementation; percent of 30 µM serotonin response;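 active = activation above a run cutoff, the mean activation of all tested compounds plus 3 SD, cut at about 14% in these data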;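 note: 0% = plate median of compound wells and 100% = 30 µM serotonin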
MOR ag counter: OPRM1 agonists via beta-arrestin recruitment, confirmation, counter-screen for mouse HTR2A agonist project, cell-based, luminescence, single concentration. activation, % at 9.3 µM. 2,300 compounds, 5.3% hits. U2OS OPRM1 beta-arrestin PathHunter; DMSO 0%, DAMGO 9.3 µM 100%. shares compounds with HTR2A ag. AID 624380, 2012;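 active = mean activation above the mean of DMSO-only wells plus 3 SD, cut at about 0.5% in these data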
m5-HT2A ag conf: mouse HTR2A agonists, beta-arrestin recruitment, confirmation, cell-based, luminescence, CHO-K1 PathHunter, triplicate; shares compounds with HTR2A ag; DMSO 0%, 30 µM serotonin 100%; activation, % at 7.6 µM; 2,300 compounds, 19% hits;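 active = mean activation across triplicates above the hit threshold derived in the original primary screen, cut at about 15% in these data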
* = called active by the depositor; . = no result given.

SMILES | APJ antag | CXCR6 inh | CCR6 antagonist | APJ agonist | EBI2 block | HTR2A ag | MOR ag counter | m5-HT2A ag conf
Cc1nnc(NC(=O)CSc2nc3ccccc3o2)s1 | -0.9 | 9.2 | -8.5 | -2.1 | -1.9 | -0.9 | . | .
COc1ccc(C)cc1Nc1n[n+](-c2ccccc2)c(-c2cc([N+](=O)[O-])cc(OC)c2O)s1 | -3.7 | -9.3 | 0.2 | -2.1 | -11.3 | 9.4 | . | .
CN1CCN(c2nc(-c3ccccc3)ncc2S(=O)(=O)c2ccccc2)CC1 | 8.0 | -5.7 | 13.7 | -0.2 | 2.7 | 37.6* | 0.3 | 29.1*
COc1cc(C=O)ccc1OCc1ccccc1Br | -10.6 | -3.5 | -15.4 | -2.7 | -14.6 | -2.9 | . | .
O=C(c1ccco1)N1CCN(Cc2ccc(Br)cc2)CC1 | -4.4 | -4.6 | 7.0 | -4.8 | -0.9 | 14.8* | -0.3 | 90.2*
CC(C)CC(=O)Nc1nnc(SCC(=O)NCc2ccc3c(c2)OCO3)s1 | 2.3 | 4.4 | 0.5 | 1.4 | -0.9 | 14.5* | -0.5 | -2.6
COC(=O)C1=CN(Cc2ccc(OC)c(OC)c2)C=C(C(=O)OC)C1c1ccc(F)cc1 | -5.1 | 13.0 | 6.8 | -0.6 | -4.4 | -5.1 | . | .
COc1ccc(CCNC(=O)c2c(Cl)ccc(Cl)c2OC)cc1OC | -14.1 | 1.2 | 3.1 | -0.6 | -5.3 | 31.1* | -0.6 | -5.3
CC(C)N1C(=O)CCC1C(=O)NCc1cccs1 (centres undefined) | -26.7 | -26.8 | -1.6 | 1.2 | -2.5 | 23.3* | -0.6 | -3.5
COC(=O)c1[nH]c(=O)c2ccccc2c1OCc1ccccc1 | 8.3 | 5.5 | 6.1 | 2.3 | -1.1 | -4.9 | . | .
O=C1Nc2ccccc2-n2nnnc2C1N1CCN(C(=O)c2ccco2)CC1 (centres undefined) | . | . | . | . | -2.0 | 20.1* | -0.7 | -5.5
COc1cc(-c2noc(CCC(=O)Nc3cccnc3)n2)cc(OC)c1OC | 10.7 | -2.1 | -3.7 | -1.3 | -0.1 | -3.6 | . | .
c1ccc(CCN=C2CCCc3c2[nH]c2ccccc32)cc1 | 0.9 | -3.7 | 1.4 | -2.4 | -4.3 | 15.3* | -0.2 | 28.4*
O=C(CSc1nnc(-c2ccccc2)c(-c2ccccc2)n1)Nc1ncc(Cl)cc1Cl | 10.8 | -2.5 | 7.7 | 1.7 | 6.5 | -2.8 | . | .
O=C(N/N=C/c1cc2c(cc1Br)OCO2)c1cccnc1 | 2.8 | 5.3 | 3.4 | -0.4 | -0.4 | -0.7 | . | .
COc1cccc(/C=N/Nc2ccc([N+](=O)[O-])cc2)c1O | 14.9 | 12.4 | 34.7 | -2.7 | 15.0 | -11.2 | . | .
N#CCSc1nc2c(cc1C#N)CCCCCC2 | 6.1 | 2.6 | 5.1 | -2.1 | 13.7 | -3.0 | . | .
CN(C(=O)c1cccc(NC(=O)Cc2ccc(NC(=O)C3CCCN(C(=O)CCc4ccccc4)C3)cc2)c1)C1CC1 (centres undefined) | . | -7.0 | 6.7 | . | -4.8 | 16.4* | 1.1* | -1.3
O=C(Nc1nnc(S(=O)(=O)N2CCCC2)s1)c1ccccc1Cl | -24.6 | 4.3 | 1.6 | -1.5 | 1.1 | -3.8 | . | .
COc1ccc(C(=O)Nc2cccc([N+](=O)[O-])c2)cc1Br | -12.2 | -7.4 | 1.1 | 6.6 | 9.1 | -2.2 | . | .
O=C(N/N=C/c1ccccc1O)NC12CC3CC(CC(C3)C1)C2 | -32.1 | 27.1 | 17.9 | 2.1 | 42.0 | 4.5 | . | .
